According to publication PMC4576835 (Clinical and experimental pharmacology & physiology, 2009):
Values belong to the compound of their own block, whether it stands above or below them.

What was measured:
[1] = target: T1, glypican-1 binding to Slit protein (Homo sapiens, UniProt O94813, DEL1116-1124); assay: ELISA of glypican-1–Fc binding to immobilised human full-length Slit-2
T1 sequence (O94813 with tags, fused parts or gaps DEL1116-1124): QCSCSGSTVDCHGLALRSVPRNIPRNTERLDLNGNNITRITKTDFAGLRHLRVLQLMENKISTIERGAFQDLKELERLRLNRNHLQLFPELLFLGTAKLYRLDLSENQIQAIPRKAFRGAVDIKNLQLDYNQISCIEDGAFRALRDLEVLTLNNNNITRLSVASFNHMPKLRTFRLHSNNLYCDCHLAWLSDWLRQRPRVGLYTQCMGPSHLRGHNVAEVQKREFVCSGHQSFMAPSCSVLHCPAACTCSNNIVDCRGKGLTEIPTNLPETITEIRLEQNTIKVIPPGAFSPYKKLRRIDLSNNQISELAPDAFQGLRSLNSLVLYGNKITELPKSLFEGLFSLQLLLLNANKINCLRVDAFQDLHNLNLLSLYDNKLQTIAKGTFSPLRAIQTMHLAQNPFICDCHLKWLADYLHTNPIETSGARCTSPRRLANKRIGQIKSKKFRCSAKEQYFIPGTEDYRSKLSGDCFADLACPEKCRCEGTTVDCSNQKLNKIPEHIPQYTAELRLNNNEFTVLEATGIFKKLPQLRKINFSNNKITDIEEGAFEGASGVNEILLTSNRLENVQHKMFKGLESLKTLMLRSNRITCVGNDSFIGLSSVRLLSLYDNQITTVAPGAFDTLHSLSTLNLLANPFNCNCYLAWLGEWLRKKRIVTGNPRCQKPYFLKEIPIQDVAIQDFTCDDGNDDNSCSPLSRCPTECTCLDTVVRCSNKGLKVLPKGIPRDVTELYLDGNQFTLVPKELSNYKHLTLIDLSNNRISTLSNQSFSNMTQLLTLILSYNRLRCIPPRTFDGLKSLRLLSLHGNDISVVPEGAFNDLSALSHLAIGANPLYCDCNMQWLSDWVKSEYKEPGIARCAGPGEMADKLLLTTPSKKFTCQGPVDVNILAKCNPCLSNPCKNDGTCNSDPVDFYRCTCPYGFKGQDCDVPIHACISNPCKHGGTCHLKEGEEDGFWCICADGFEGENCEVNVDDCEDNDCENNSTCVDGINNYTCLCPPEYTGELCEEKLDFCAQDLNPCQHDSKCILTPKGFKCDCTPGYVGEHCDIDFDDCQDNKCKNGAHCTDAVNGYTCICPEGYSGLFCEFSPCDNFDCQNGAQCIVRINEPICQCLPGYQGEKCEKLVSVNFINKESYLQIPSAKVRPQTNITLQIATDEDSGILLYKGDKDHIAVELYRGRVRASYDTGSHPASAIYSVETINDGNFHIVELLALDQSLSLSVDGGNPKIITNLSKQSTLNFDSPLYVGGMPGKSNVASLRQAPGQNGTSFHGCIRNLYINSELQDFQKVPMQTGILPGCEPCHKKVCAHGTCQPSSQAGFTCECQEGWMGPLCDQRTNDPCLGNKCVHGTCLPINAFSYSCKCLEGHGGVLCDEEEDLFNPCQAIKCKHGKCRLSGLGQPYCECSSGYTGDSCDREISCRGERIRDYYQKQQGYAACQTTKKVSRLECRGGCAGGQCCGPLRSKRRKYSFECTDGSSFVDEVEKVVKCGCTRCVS
Summary of the method: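 Wells coated overnight with His-tagged uncleavable full-length human Slit-2 (HEK293-expressed, Ni-agarose purified), 5 μg/well in PBS; blocked 2 h with 10% FBS/TBST. Glycanated glypican-1–Fc (HEK293, DEAE then protein A) added at 1 μg/mL in PBS, 18 h, room temperature. Detection: biotinylated anti-human Fc, HRP-streptavidin, o-phenylenediamine, 450 nm. Non-specific binding from BSA-coated wells; bound amount read from glypican-1–Fc standard curve; replicates.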

[2] = in whole blood; cited from earlier work

- inhibition of glypican–Slit binding (in words) ([1]; at concentrations up to 50 μmol/L): completely inactive
Structure (SMILES): CO[C@H]1O[C@H](COS(=O)(=O)O)[C@@H](O[C@@H]2O[C@@H](C(=O)O)[C@@H](O[C@H]3O[C@H](COS(=O)(=O)O)[C@@H](O[C@@H]4O[C@H](C(=O)O)[C@@H](O[C@H]5O[C@H](COS(=O)(=O)O)[C@@H](O)[C@H](O)[C@H]5NS(=O)(=O)O)[C@H](O)[C@H]4O)[C@H](OS(=O)(=O)O)[C@H]3NS(=O)(=O)O)[C@H](O)[C@H]2OS(=O)(=O)O)[C@H](O)[C@H]1NS(=O)(=O)O [fondaparinux]

- inhibition of glypican binding to Slit ([1]; at 5 μmol/L): 61%
- inhibition of glypican binding to Slit ([1]; at 50 μmol/L): 67%
Structure (SMILES): O=S(=O)(O)c1cc2c(O)c(c1)Cc1cc(S(=O)(=O)O)cc(c1O)Cc1cc(S(=O)(=O)O)cc(c1O)Cc1cc(S(=O)(=O)O)cc(c1O)Cc1cc(S(=O)(=O)O)cc(c1O)Cc1cc(S(=O)(=O)O)cc(c1O)Cc1cc(S(=O)(=O)O)cc(c1O)Cc1cc(S(=O)(=O)O)cc(c1O)C2 [GL-522-Y-1, cyclic octaphenol-octasulphonic acid]
- anticoagulant activity [2]: no significant anticoagulant activity

- inhibition at 5 µM ([1]; read-out: inhibition of glypican binding to Slit): 53%
Structure (SMILES): Cc1ccc(C(=O)Nc2ccc(S(=O)(=O)O)c3cc(S(=O)(=O)O)cc(S(=O)(=O)O)c23)cc1NC(=O)c1cccc(NC(=O)Nc2cccc(C(=O)Nc3cc(C(=O)Nc4ccc(S(=O)(=O)O)c5cc(S(=O)(=O)O)cc(S(=O)(=O)O)c45)ccc3C)c2)c1 [suramin]
